Broadly, the pKi is the negative decadic logarithm of the Ki, by convention in mol/L. A lower pKi goes with a large Ki.

pKi: −log10 of the molar value. The source made the active and inactive calls. The rule behind the calls is not given here.

A short description of assay [1]: Competitive inhibition of cyclooxygenase-mediated cyclooxygenation of arachidonic acid in sheep seminal vesicles by Dixon plot analysis. Also on record: species or system Ovis aries. The procedure, abridged: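 Seminal vesicle cyclooxygenase was used with 0.5 uM hematin in 0.1 M Tris-Cl pH 8.5 containing 0.67 mM phenol. Activity was followed as O2 consumption by oxygen electrode in 3-mL chambers, with arachidonic acid as substrate. Ki was derived by Dixon graphical method from eight assays.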

Assay [2] relates to Platelet. Description: Antiplatelet activity against human platelet rich plasma assessed as inhibition of ADP-induced platelet aggregation up to 5 mM incubated for 2 mins prior to ADP-challenge. It is filed as functional. The procedure, abridged:
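PRP came from citrated venous blood of aspirin-free human volunteers (200g, 20 min, RT), at 4-6 x 10^8 platelets/mL, with PPP as blank. Compound sodium salts, 50 mM in 0.1 M Na2CO3, were added as 0.01-0.05 mL to 0.5 mL of stirred PRP at 37 °C, 2 min before ADP. Aggregation was induced by 0.01 mL of 1 mM ADP and followed 2-3 min by aggregometer.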

Assay [3] is filed under the species Homo sapiens. Description: Activity at prostaglandin synthetase in ADP-induced human platelet rich plasma assessed as malondialdehyde formation up to 5 mM by spectrophotometric analysis. An outline of the steps:
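After ADP aggregation, PRP (compound salts added 2 min pre-ADP) was held a further 27 min at 37 °C unstirred. Samples were quenched in 20% trichloroacetic acid/0.6 M HCl and centrifuged. Supernatant was heated 15 min in boiling water with 0.12 M thiobarbiturate (Tris, pH 7.0), then read at A533. MDA = PRP minus PPP signal; recovery was 75-80%.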

For assay [4], the species on record is Ovis aries. Description: Activity at cyclooxygenase in sheep seminal vesicles assessed as oxygen consumption in presence of hematin. An outline of the steps:
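Cyclooxygenase purified from seminal vesicles was supplemented with 0.5 uM hematin. Fatty acid came from a 9 mM heptane stock, dried under N2 just before use and resuspended in 0.1 M Tris-Cl pH 8.5 with 0.67 mM phenol. O2 uptake was read by oxygen electrode in 3-mL chambers. Arachidonic acid was run alongside as control substrate.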

The species named for assay [5] is Ovis aries. Description: Reversible inhibition of cyclooxygenase in sheep seminal vesicles. The procedure, abridged:
(§1)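 Cyclooxygenase O2-electrode assay was run with 0.5 uM hematin in Tris-Cl pH 8.5 with 0.67 mM phenol. Inhibitor was preincubated with enzyme for progressively longer periods, up to 12 min. Degree of inhibition was compared across preincubation times to test for irreversible inactivation.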

The species named for assay [6] is Ovis aries. As to the kind of experiment: Irreversible inactivation of cyclooxygenase-mediated cyclooxygenation of arachidonic acid in sheep seminal vesicles up to 12 mins. The procedure, abridged: as §1
Assay [7] has as its target seed linoleate 13S-lipoxygenase-1 (Glycine max) (UniProt P08170). Description: Activity at soybean lipoxygenase assessed as oxygen consumption.

Take `CCCCC/C(C)=C\C/C=C\C/C=C\CCCCCCC(=O)O`: in assay [1], the pKi is 5.70. The inhibition result in assay [2] and in assay [5] was “Active” each time. The outcome in assay [3], in assay [4] and in assay [6] was inactive. Besides, the outcome in assay [7] was Active.

As for `CCCCC/C=C\C/C=C\C/C=C\CCCCCCC(=O)O`, the inhibition result in assay [2] is “Active”. Besides, the outcome in assay [3] was Active.

With `CCCCC/C=C\C/C=C\C/C=C\C/C=C\CCCC(=O)O`, the result in assay [4] was Active.
